Data on 6 compounds can be found in article PMC7787347 (Journal of medicinal chemistry, 2018).

“Also recorded” adds a separate entry of the source. Where only a bound is given, the exact number is not on record here.

Series [1] deals with Axin2, LEF1, cyclin D1 mRNA in SW480 cells. The experiment in a line: qPCR of Wnt target gene mRNA expression. The series is classed as cell-based, human. To be noted: 24 h, in words. On the technique in general: Quantitative PCR measures a nucleic acid by following its amplification.
The test system of series [2] is cyclin D1, c-myc, active β-catenin (ABC), total β-catenin in SW480 cells. Nature of the series: Western blot of protein expression. The series is classed as cell-based. The conditions noted are these: 24 h, in words. Background: Immunoblotting shows a protein as a band on a membrane.
A further series addresses T1, β-catenin/BCL9 PPI (Homo sapiens, UniProt P35222).
T1 sequence (P35222 1-781): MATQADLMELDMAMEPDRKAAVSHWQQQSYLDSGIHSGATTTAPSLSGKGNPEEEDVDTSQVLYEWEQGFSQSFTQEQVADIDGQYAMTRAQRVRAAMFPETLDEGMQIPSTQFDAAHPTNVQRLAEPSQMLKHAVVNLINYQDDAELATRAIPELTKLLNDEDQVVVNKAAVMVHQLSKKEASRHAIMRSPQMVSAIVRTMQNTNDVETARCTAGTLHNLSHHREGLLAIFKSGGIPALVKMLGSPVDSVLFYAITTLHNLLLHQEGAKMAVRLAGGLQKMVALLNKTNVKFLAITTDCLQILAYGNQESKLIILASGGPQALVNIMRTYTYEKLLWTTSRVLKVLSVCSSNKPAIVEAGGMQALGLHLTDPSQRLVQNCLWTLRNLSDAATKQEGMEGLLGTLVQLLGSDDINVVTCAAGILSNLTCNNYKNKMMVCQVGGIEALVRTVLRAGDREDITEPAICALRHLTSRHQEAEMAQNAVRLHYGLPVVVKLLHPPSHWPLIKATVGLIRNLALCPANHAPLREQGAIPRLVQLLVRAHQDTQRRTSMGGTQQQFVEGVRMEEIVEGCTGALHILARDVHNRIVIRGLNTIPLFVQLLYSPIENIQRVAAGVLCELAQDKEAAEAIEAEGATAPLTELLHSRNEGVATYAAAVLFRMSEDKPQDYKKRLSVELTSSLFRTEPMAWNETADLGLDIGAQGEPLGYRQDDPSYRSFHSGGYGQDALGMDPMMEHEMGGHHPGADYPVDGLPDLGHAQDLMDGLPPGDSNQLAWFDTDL
Nature of the series: AlphaScreen competitive inhibition assay, β-catenin/BCL9 PPI. The series is classed as binding. The conditions noted are these: in words. A general note: Bead proximity is the source of the signal in Alpha formats.

For the next series, the target named is T2, β-catenin/E-cadherin PPI (Homo sapiens, UniProt P35222).
T2 sequence (P35222 1-781): T1 sequence (P35222 1-781)
The experiment in a line: AlphaScreen selectivity assay, β-catenin/E-cadherin PPI. The class given is binding. The conditions noted are these: for selectivity of BCL9/cadherin: ratio of Ki β-catenin/E-cadherin over Ki β-catenin/BCL9.

Series [3] has as its system FOPFlash luciferase reporter (three mutant Tcf4 binding sites) in β-catenin activated HEK293 cells. Nature of the series: FOPFlash luciferase reporter assay. The class given is cell-based. The conditions noted are these: in words; for effect on FOPFlash luciferase reporter activity: β-catenin activated HEK293 cells.
In another series the test system is MDA-MB-231. To be noted: read-out: MTs IC50 ± SD MDA-MB-231; Wnt/β-catenin hyperactive, 72 h; cited from earlier work.
Another series concerns MDA-MB-231 cells. The conditions noted are these: cited from earlier work.
The test system of the next series is SW480. To be noted: read-out: MTs IC50 ± SD SW480; Wnt/β-catenin hyperactive, 72 h; cited from earlier work.
The next series concerns A549. The conditions noted are these: read-out: MTs IC50 ± SD normal Wnt A549, 72 h; cited from earlier work.
The next series concerns β-catenin. To be noted: in words; cited from earlier work.
For another series, the system named is HCT116. To be noted: read-out: MTs IC50 ± SD HCT116; Wnt/β-catenin hyperactive, 72 h; cited from earlier work.
Another series has as its system BCL9 HD2 domain. To be noted: in words; cited from earlier work.
The target in a further series is BCL9 (Homo sapiens) (UniProt O00512). The conditions noted are these: cited from earlier work.
BCL9 (Homo sapiens), sequence (O00512 whole entry): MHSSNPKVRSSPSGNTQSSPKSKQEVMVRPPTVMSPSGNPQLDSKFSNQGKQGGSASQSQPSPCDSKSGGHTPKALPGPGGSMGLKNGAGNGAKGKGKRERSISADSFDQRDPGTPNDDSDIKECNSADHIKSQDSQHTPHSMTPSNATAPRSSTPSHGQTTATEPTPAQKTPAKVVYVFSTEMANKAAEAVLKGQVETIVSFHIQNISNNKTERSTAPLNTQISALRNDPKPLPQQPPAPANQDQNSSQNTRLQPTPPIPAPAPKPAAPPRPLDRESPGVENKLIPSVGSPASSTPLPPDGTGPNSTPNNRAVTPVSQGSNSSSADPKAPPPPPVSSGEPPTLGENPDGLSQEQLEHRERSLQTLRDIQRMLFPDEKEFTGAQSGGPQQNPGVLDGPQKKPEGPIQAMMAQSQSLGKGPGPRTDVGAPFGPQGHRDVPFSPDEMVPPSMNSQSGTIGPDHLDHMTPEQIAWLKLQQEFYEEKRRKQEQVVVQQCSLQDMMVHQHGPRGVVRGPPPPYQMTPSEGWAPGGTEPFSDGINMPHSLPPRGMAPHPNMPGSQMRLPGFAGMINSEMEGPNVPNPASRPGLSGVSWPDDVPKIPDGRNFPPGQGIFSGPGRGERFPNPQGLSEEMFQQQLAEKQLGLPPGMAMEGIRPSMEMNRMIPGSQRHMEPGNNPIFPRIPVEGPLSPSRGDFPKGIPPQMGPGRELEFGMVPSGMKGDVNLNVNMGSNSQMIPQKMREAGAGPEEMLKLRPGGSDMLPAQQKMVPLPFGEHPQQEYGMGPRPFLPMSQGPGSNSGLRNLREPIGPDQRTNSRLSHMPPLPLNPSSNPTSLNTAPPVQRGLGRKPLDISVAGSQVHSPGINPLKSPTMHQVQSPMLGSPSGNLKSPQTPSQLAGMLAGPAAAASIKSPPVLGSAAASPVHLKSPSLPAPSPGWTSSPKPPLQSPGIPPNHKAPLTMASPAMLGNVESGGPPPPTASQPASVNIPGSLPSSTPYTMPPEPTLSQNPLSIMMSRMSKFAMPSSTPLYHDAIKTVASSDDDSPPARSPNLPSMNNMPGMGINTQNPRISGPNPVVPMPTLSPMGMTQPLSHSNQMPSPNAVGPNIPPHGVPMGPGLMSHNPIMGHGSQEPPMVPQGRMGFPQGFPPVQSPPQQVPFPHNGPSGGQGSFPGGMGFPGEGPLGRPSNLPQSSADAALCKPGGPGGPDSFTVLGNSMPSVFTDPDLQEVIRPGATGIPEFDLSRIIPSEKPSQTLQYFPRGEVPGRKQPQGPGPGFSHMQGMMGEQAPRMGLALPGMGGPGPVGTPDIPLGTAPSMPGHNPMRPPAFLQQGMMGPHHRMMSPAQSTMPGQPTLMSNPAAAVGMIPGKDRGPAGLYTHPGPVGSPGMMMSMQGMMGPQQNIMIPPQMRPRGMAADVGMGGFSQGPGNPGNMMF
For the next series, the system named is HCT116 cells. Nature of the series: Cell-bound. The class given is in vitro ADME. The conditions noted are these: 5 mL DMEM with 10% FBS.
In series [4] the test system is β-catenin/BCL9 PPI in HCT116 cells. Nature of the series: Co-IP in whole cells. The class given is cell-based. To be noted: 24 h, in words.
Series [5] concerns full-length β-catenin/full-length BCL9 PPI in HCT116 cell lysates. Nature of the series: Co-IP in cell lysates. The series is classed as cell-based. To be noted: 4 h incubation with HCT116 cell lysates, in words.
The test system of another series is SW480 cells. Nature of the series: LDH release cytotoxicity assay. The series is classed as cell-based. To be noted: 4 h incubation, in words. In a few lines:
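SW480 cells were seeded at 2 × 10^4 cells/well, held overnight at 37 °C, then exposed to various concentrations of test compound for 4 h. The culture supernatant was reacted with the commercial LDH kit reagents and read at 490 nm. Percent cytotoxicity was calculated from experimental, background and maximum LDH release. Run in triplicate.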

Broadly, the Ki is a measure of affinity in units of concentration, obtained from inhibition or displacement. Read a high Ki as lower affinity. Usually IC50 stands for the concentration that gives 50% inhibition. Usually Kd stands for the constant that tells how readily two partners part at equilibrium.

For the compound `Cl.Cl.O=C(Nc1ccc(O[C@H]2CCNC2)c(-c2ccc(F)cc2)c1)c1ccc(O[C@H]2CCNC2)c(-c2ccc3ccsc3c2)c1` [Compound 3, 3-(Benzo[b]thiophen-6-yl)-N-(4′-fluoro-6-(((S)-pyrrolidin-3-yl)-oxy)-[1,1′-biphenyl]-3-yl)-4-(((S)-pyrrolidin-3-yl)oxy)benzamide Dihydrochloride], in series [1], the “mRNA expression of Wnt target genes Axin2, cyclin D1 and LEF1” value is “dose-dependently inhibited”; the “mRNA expression of house-keeper gene HPRT” value was “did not inhibit”. For the same compound, in series [2], the “level of E-cadherin-bound β-catenin (total β-catenin)” value is “no effect”; the “level of the active form of β-catenin (ABC)” value is “inhibit the level of the active form of β-catenin (ABC)”; the “protein expression levels of cyclin D1 and c-myc” value was “significantly decreased”.
As for `Cl.Cl.O=C(Nc1ccc(O[C@H]2CCNC2)c(-c2cccc(-c3nn[nH]n3)c2)c1)c1ccc(O[C@H]2CCNC2)c(-c2ccc(F)c(F)c2)c1` [Compound 27, 3′,4′-Difluoro-6-((S)-pyrrolidin-3-yloxy)-N-(6-((S)-pyrrolidin-3-yloxy)-3′-(2H-tetrazol-5-yl)-[1,1′-biphenyl]-3-yl)-[1,1′-biphenyl]-3-carboxamide Dihydrochloride], at β-catenin/BCL9 PPI, the “AlphaScreen biochemical inhibitory activity compared with 1” value is given as “comparable with that of 1”.
With `Cl.Cl.O=C(Nc1ccc(O[C@@H]2CCNC2)c(-c2cccc(-c3nn[nH]n3)c2)c1)c1ccc(O[C@H]2CCNC2)c(-c2ccc3ccsc3c2)c1` [Compound 30, (R)-3-((5-(3-(Benzo[b]thiophen-6-yl)-4-(((S)-pyrrolidin-1-ium-3-yl)oxy)benzamido)-3′-(2H-tetrazol-5-yl)-[1,1′-biphenyl]-2-yl)oxy)-pyrrolidin-1-ium Chloride], at β-catenin/E-cadherin PPI, the Ki was more than 915 µM and the “selectivity of BCL9/cadherin” value was more than 570 fold. For the same compound, in series [3], the “effect on FOPFlash luciferase reporter activity” value was “specific for the Wnt/β-catenin signaling pathway”. For the same compound, the “AlphaScreen biochemical inhibitory activity compared with 1” value on β-catenin/BCL9 PPI is “comparable with that of 1”.
`Cl.Cl.O=C(Nc1ccc(O[C@H]2CCNC2)c(-c2ccc(F)cc2)c1)c1ccc(O[C@H]2CCNC2)c(-c2ccc(F)c(F)c2)c1` [Compound 1]: the IC50 with MDA-MB-231 was 2.3 ± 0.25 µM; in the series on SW480 it was 3.5 ± 0.32 µM; in the series on A549, 8.8 ± 0.62 µM; in the series with HCT116, 3.1 ± 0.83 µM. For the same compound, the “cell-bound concentration at 4 °C” value with MDA-MB-231 cells (6 h incubation at 4 °C, 5 mL DMEM with 10% FBS) is on record as 1 nmol/million MDA-MB-231 cells. For the same compound, the “cell-bound concentration at 37 °C” value in the series with MDA-MB-231 cells (6 h incubation, 5 mL DMEM with 10% FBS, input concentration 2 μM) was 6.7 nmol/million MDA-MB-231 cells. Also, the “amount bound with the cell membrane by the nonspecific manner” value in the series on MDA-MB-231 cells (MDA-MB-231 cells) was 15%. In addition, the “binding with β-catenin in ITC” value in the series on β-catenin was “bind with β-catenin”. In addition, the “binding with BCL9 HD2 domain in ITC” value with BCL9 HD2 domain is given as “not the BCL9 HD2 domain”.
Consider β-catenin (from UniProt P35222), for which the Kd with BCL9 (Homo sapiens) is 0.47 µM.
On to `Cl.Cl.O=C(Nc1ccc(O[C@@H]2CCNC2)c(-c2cccc(-c3nn[nH]n3)c2)c1)c1ccc(O[C@H]2CCNC2)c(-c2ccc(F)c(F)c2)c1` [Compound 29, 3′,4′-Difluoro-6-(((S)-pyrrolidin-3-yl)oxy)-N-(6-(((R)-pyrrolidin-3-yl)oxy)-3′-(2H-tetrazol-5-yl)-[1,1′-biphenyl]-3-yl)-[1,1′-biphenyl]-3-carboxamide Dihydrochloride], for which the “cell-bound concentration at 4 °C” value with HCT116 cells (6 h incubation at 4 °C) was 5.1 nmol/million HCT116 cells. The “cell-bound concentration at 37 °C” value with HCT116 cells (6 h incubation, input concentration 50 μM) came out at 6.6 nmol/million HCT116 cells. Further, in series [4], the “disruption of β-catenin/BCL9 PPI in cells” value is reported as “inhibited the β-catenin/BCL9 PPI in a dose-dependent manner”. Moreover, the “disruption of full-length β-catenin/full-length BCL9 PPI” value in [5] is on record as “dose-dependently disrupt”. Further, at β-catenin/E-cadherin PPI, the Ki was more than 915 µM and the “selectivity of BCL9/cadherin” value is reported as more than 1900 fold. Moreover, the “effect on FOPFlash luciferase reporter activity up to 200 μM” value in series [3] (up to the concentration of 200 μM) is “no effect”. Further, the “effect on FOPFlash luciferase reporter activity” value in series [3] is reported as “specific for the Wnt/β-catenin signaling pathway”. In [1], the “mRNA expression of Wnt target genes Axin2, cyclin D1 and LEF1” value is “dose-dependently inhibited”; the “mRNA expression of house-keeper gene HPRT” value is “did not inhibit”. In the series with SW480 cells, the “cytotoxicity in LDH release assay” value is recorded as “did not exhibit cytotoxicity; also recorded: did not show cytotoxicity”. In addition, in series [2], the “level of E-cadherin-bound β-catenin (total β-catenin)” value is “no effect”; the “level of the active form of β-catenin (ABC)” value is listed as “inhibit the level of the active form of β-catenin (ABC)”; the “protein expression levels of cyclin D1 and c-myc” value is “significantly decreased”.
